Results pooled from the literature.
Matrix: plasma

Compound	host	route	dose	setting	quantity	result
N[C@@H](CC(=O)O)Cn1nnc(-c2ccc(Oc3ncc(Cl)cc3F)cc2)n1	male beagle dog	oral	0.5 mg/kg		Cmax	5.7 ng/mL
CC(=Nc1ccc(N=Cc2cnccn2)cc1)N(C)C	male Sprague-Dawley rat	oral	200 mg/kg		Tmax	4.98 min
CCN1CCN(Cc2ccc(NC(=O)c3ccc(C)c(NC(=O)c4cncc(-c5cccs5)c4)c3)cc2C(F)(F)F)CC1	mouse	intraperitoneal	20 mg/kg	single dose	CL/F	151 mL/min/kg
O=C1CCC(N2Cc3cc(NC(=O)c4cccc(F)c4)ccc3C2=O)C(=O)N1 (stereo not drawn)	female CD-1 mouse	intravenous	3 mg/kg		clearance	24 mL/min/kg
Cc1c(C(=O)O)ccc2c3n(nc12)[C@@H]1[C@H](C3)N(CC2CC2)[C@@]2(C(=O)Nc3cc(Cl)ccc32)[C@H]1c1cccc(Cl)c1F	male dog	oral	2 mg/kg		Cmax	3.5 µM
CC1=NN(/C(=N/c2nnc(C)s2)Nc2ccc(C)c(C)c2)C(c2cc(F)c(F)c(F)c2)S1 (stereo not drawn)	male CD-1 mouse	intravenous	1 mg/kg		clearance	121 mL/min/kg
CCNCCCn1c2c(c3cc(OC)c(OC)cc3c1=O)C(=O)c1cc3c(nc1-2)OCO3	male CD-1 mouse	intravenous	1 mg/kg		clearance	107 mL/min/kg
O=C1CCC(N2Cc3cc(Nc4noc5cc(F)ccc45)ccc3C2=O)C(=O)N1 (stereo not drawn)	female CD-1 mouse	intravenous	3 mg/kg		clearance	55 mL/min/kg
O=C1CC[C@H](N2Cc3cc(N4CCN(CC5CCN(c6ccc([C@@H]7c8ccc(O)cc8CC[C@@H]7c7ccccc7)cc6)CC5)CC4)ccc3C2=O)C(=O)N1	female Sprague-Dawley rat	oral	20 mg/kg	fed	Tmax	320 min
CC(=O)CC(=O)C1CC(C)C(=O)C1=O (stereo not drawn)	male Sprague-Dawley rat	oral	100 mg/kg		Tmax	4.8 min
COc1cc2c3c(n(CCCNCCO)c(=O)c2cc1OC)-c1nc2c(cc1C3=O)OCO2	male CD-1 mouse	intravenous	1 mg/kg		clearance	107 mL/min/kg
O=C(C=Cc1ccccc1)Nc1cc(-c2ccnc(N3CCC(O)CC3)c2)ccn1	female Sprague-Dawley rat	intravenous	5 mg/kg		Tmax	4.98 min
Cc1cc([C@@H](C)Nc2ccccc2C(=O)O)c2nc(N3CCC(F)(F)CC3)c(C#N)c(=O)n2c1	male beagle dog	intravenous	2 mg/kg		clearance	64 mL/min/kg
Cc1cc2sc(N)nc2c2cccnc12	female BALB/c mouse	intraperitoneal	30 mg/kg	single dose	CL/F	11 mL/min/kg
N#C[C@@]12C[C@@H]1[C@@H](n1cnc3c(N[C@@H](C4CCC4)C4CC4)nc(I)nc31)[C@H](O)[C@@H]2O	male Wistar rat	oral	10 mg/kg		Tmax	120 min
